Calls of active or inactive are those of the source. The calls are words filed in the database; no cut-off is given here.
How the values were obtained:
[1] = tested on: VGLUT (Rattus norvegicus); experiment: Inhibition of [3H]glutamate uptake at VGLUT in rat brain synaptic vesicles relative to control; values are per cent of control; design: concentration or dose not given beside the values
[2] = organism: Rattus norvegicus; experiment: Inhibition of v-ATPase activity in rat brain synaptic vesicles; type: tissue-based
[3] = Inhibition of [3H]glutamate uptake at VGLUT in rat brain synaptic vesicles; type: tissue-based
How it was run: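 Rat brain synaptic vesicles (approx. 0.1 mg protein) were incubated with ³H-L-glutamate (0.25 mM) and inhibitor over 0.01-5 mM, and the assay was started by adding substrate. IC50 values were taken from non-linear regression of sigmoidal dose-response curves and converted to Ki with the Cheng-Prusoff relationship, as mean ± s.e.m. (n = 3).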

| Compound | level, % of control [1] [%] | also measured |
| --- | --- | --- |
| CC[C@H](C)[C@@H](NC(=O)[C@H](N)CCC(N)=O)C(=O)N[C@H](CCC(=O)O)C(=O)N[C@H](Cc1c[nH]c2ccccc12)C(=O)O | 63 | – |
| CC[C@H](C)[C@@H](NC(=O)[C@@H](N)CCC(N)=O)C(=O)N[C@H](CCC(=O)O)C(=O)N[C@H](Cc1c[nH]c2ccccc12)C(=O)O | 60 | – |
| CC[C@H](C)[C@@H](NC(=O)[C@H](N)CCC(N)=O)C(=O)N[C@@H](CCC(=O)O)C(=O)N[C@H](Cc1c[nH]c2ccccc12)C(=O)O | 35 | – |
| NC(=O)C[C@H](NC(=O)[C@H](N)Cc1c[nH]c2ccccc12)C(=O)N[C@H](CCC(=O)O)C(=O)N[C@H](Cc1ccccc1)C(=O)O | 41 | – |
| CC[C@H](C)[C@@H](NC(=O)[C@@H](N)CCC(N)=O)C(=O)N[C@@H](CCC(=O)O)C(=O)N[C@@H](Cc1c[nH]c2ccccc12)C(=O)O | 69 | – |
| NC(=O)CC(NC(=O)C(N)Cc1c[nH]c2ccccc12)C(=O)NC(CCC(=O)O)C(=O)NC(Cc1ccccc1)C(=O)O (racemic) | 13 | Activity [2]: inactive |
| CC[C@H](C)[C@H](NC(=O)[C@H](N)CCC(N)=O)C(=O)N[C@H](CCC(=O)O)C(=O)N[C@@H](Cc1c[nH]c2ccccc12)C(=O)O | – | IC50 [3]: 864 µM; Ki [3]: 828 µM |
| NC(=O)CCC(N)C(=O)NC(Cc1c[nH]c2ccccc12)C(=O)NC(CCC(=O)O)C(=O)NC(Cc1c[nH]c2ccccc12)C(=O)O (racemic) | 66 | – |
| CC[C@H](C)[C@H](NC(=O)[C@@H](N)CCC(N)=O)C(=O)N[C@H](CCC(=O)O)C(=O)N[C@@H](Cc1c[nH]c2ccccc12)C(=O)O | 82 | – |
| CC[C@H](C)[C@@H](NC(=O)[C@@H](N)CCC(N)=O)C(=O)N[C@@H](CCC(=O)O)C(=O)N[C@H](Cc1c[nH]c2ccccc12)C(=O)O | 28 | – |
| CCC(C)C(NC(=O)C(N)CCC(N)=O)C(=O)NC(CCC(=O)O)C(=O)NC(Cc1c[nH]c2ccccc12)C(=O)O (racemic) | 38 | Activity [2]: inactive |

Source: ChEMBL document CHEMBL1149688, “Tetrapeptide inhibitors of the glutamate vesicular transporter (VGLUT)” (Bioorg Med Chem Lett, 2007)
